According to ChEMBL document CHEMBL1150335, “Benzoylurea derivatives as a novel class of antimitotic agents: synthesis, anticancer activity, and structure-activity relationships” (J Med Chem, 2008):
Calls of active or inactive are those of the source. The rule behind the calls is not given here.

Assays:
[1] = test system: CCRF-CEM; assay: Antiproliferative activity against human CEM cells after 72 hrs by trypan blue assay; assay type: functional, cell-based
Method in brief: (§1)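 Cells kept in RPMI-1640 with 10% heat-inactivated fetal calf serum, penicillin and streptomycin, 5% CO2, 37 °C, used in exponential growth. 1 × 10⁵ cells per well exposed to compound at 0.001–10 µM at 37 °C (48 h in methods, 72 h in table footnotes). Viability by Trypan blue versus untreated controls. IC50 by nonlinear regression, duplicate, three repeats.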

[2] = Inhibition of beta tubulin polymerization at 20 uM
[3] = test system: Bel-7402; assay: Antiproliferative activity against human Bel7402 cells after 72 hrs by trypan blue assay; assay type: functional, cell-based; settings: Bel-7402, 72 h; method in brief: as §1
[4] = Inhibition of beta tubulin polymerization at 1 uM
[5] = test system: Bel-7402; assay: Antitumor activity against human Bel7402 cells xenografted BALB/c mouse assessed as inhibition of tumor growth at 5 mg/kg, ip q2d after 25 days relative to control; assay type: functional; settings: Bel-7402, ip, 600 h, route intraperitoneal
Method in brief: (§2)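 Male Balb/c nude mice (16-20 g, 6-7 weeks) given sc Bel-7402 cells, 5 × 10⁶ per mouse, on the back. Six injections q2d. Tumor volume measured weekly by calipers = length × width² × 0.52. Body weight recorded before and after treatment.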

[6] = test system: CCRF-CEM; assay: Cell cycle arrest in human CEM cells assessed as accumulation at M phase at <0.01 uM after 12 hrs by flow cytometry; assay type: functional
[7] = test system: CCRF-CEM; assay: Cell cycle arrest in human CEM cells assessed as accumulation at G2/M phase at 0.22 uM after 4 to 24 hrs by flow cytometry; assay type: functional, cell-based
Method in brief: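 CEM cells exposed to 0.22 µM compound or left untreated for 4, 12 or 24 h. Fixed in 70% ethanol for at least 12 h at 4 °C, then RNase A 50 µg/mL at 37 °C for 30 min and propidium iodide 50 µg/mL final at 4 °C for 30 min. At least 10⁴ events read by flow cytometry for DNA profile.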

[8] = test system: Bel-7402; assay: Antitumor activity against human Bel7402 cells xenografted BALB/c mouse assessed as inhibition of tumor growth at 10 mg/kg, ip q2d after 25 days relative to control; assay type: functional; settings: Bel-7402, ip, 600 h, route intraperitoneal; method in brief: as §2
[9] = test system: DU-145; assay: Antiproliferative activity against human DU145 cells after 72 hrs by trypan blue assay; assay type: functional, cell-based; settings: DU-145, 72 h; method in brief: as §1
[10] = test system: PC-3; assay: Antiproliferative activity against human PC3 cells after 72 hrs by trypan blue assay; assay type: functional, cell-based; settings: PC-3, 72 h; method in brief: as §1
[11] = test system: Bel-7402; assay: Antitumor activity against human Bel7402 cells xenografted ip dosed BALB/c mouse assessed as inhibition of tumor growth after 25 days relative to control; assay type: functional; settings: Bel-7402, ip, 600 h
Method in brief: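 Male Balb/c nude mice (16-20 g, 6-7 weeks) given sc Bel-7402 cells (5 × 10⁶/mouse) on the back. On day 12 they were randomized (5/group) to solvent control or 5 or 10 mg/kg ip, six doses q2d. Tumors were measured weekly by caliper, volume = length × width² × 0.52. Inhibition was taken versus solvent-treated controls on day 25 post-treatment.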

[12] = Antiproliferative activity against human MIA cells after 72 hrs by trypan blue assay; assay type: functional, cell-based; method in brief: as §1
[13] = test system: CCRF-CEM; assay: Cell cycle arrest in human CEM cells assessed as morphological changes at 0.014 uM after 24 hrs by Giemsa staining
[14] = Antiproliferative activity against human DND1A cells after 72 hrs by trypan blue assay; assay type: functional, cell-based; method in brief: as §1
[15] = test system: MCF7; assay: Antiproliferative activity against human MCF7 cells after 72 hrs by trypan blue assay; assay type: functional, cell-based; settings: MCF7, 72 h; method in brief: as §1
[16] = test system: Mus musculus; assay: Toxicity in human Bel7402 cells xenografted BALB/c mouse assessed as body weight at 10 mg/kg, ip q2d after 25 days relative to control; assay type: organism-based, Bel-7402; design: dose 10 mg/kg, route intraperitoneal; settings: in vivo, 600 h; method in brief: as §2
[17] = test system: LoVo; assay: Antiproliferative activity against human LOVO cells after 72 hrs by trypan blue assay; assay type: functional, cell-based; method in brief: as §1
[18] = test system: Daudi; assay: Antiproliferative activity against human Daudi cells after 72 hrs by trypan blue assay; assay type: functional, cell-based; method in brief: as §1
[19] = test system: CCRF-CEM; assay: Induction of apoptosis in human CEM cells assessed as Bcl2 phosphorylation at 0.014 to 0.27 uM after 12 to 24 hrs by Western blot; assay type: functional, cell-based
Method in brief: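 CEM cells exposed to 0.014–0.27 µM for 12 or 24 h, then lysed in Tris-HCl pH 7.4 buffer with detergents and protease/phosphatase inhibitors. Equal lysate run on 10% SDS-PAGE and transferred to PVDF. Blocked in 5% milk/TBST, probed with anti-Bcl-2 monoclonal and HRP secondary, detected by ECL; phosphorylated Bcl-2 seen as a separate band.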

[20] = Inhibition of beta tubulin polymerization

Row | IC50 [1] [nM] | SMILES | further results
1 | 1570 | COc1ccc(NC(=O)CBr)cc1C(=O)NC(N)=O | –
2 | 1710 | Cc1c(NC(=O)CBr)cccc1C(=O)NC(N)=O | –
3 | 2550 | CC(Br)C(=O)Nc1ccc(Cl)c(C(=O)NC(N)=O)c1 (stereo not given) | –
4 | 2910 | NC(=O)NC(=O)c1ccc(Cl)c(NC(=O)CBr)c1 | –
5 | > 20000 | COc1ccc(C(=O)NC(N)=O)cc1NC(=O)C(C)Cl (stereo not given) | –
6 | 2290 | NC(=O)NC(=O)c1ccc(F)c(NC(=O)CBr)c1 | –
7 | 1300 | COC(=O)c1cc(NC(=O)CBr)cc(C(=O)NC(N)=O)c1 | –
8 | 2700 | COC(=O)c1cc(NC(=O)C(C)Br)cc(C(=O)NC(N)=O)c1 (stereo not given) | –
9 | 1160 | NC(=O)NC(=O)c1cc(NC(=O)CBr)ccc1Br | –
10 | 4050 | NC(=O)NC(=O)c1ccc(NC(=O)CBr)o1 | –
11 | 2700 | Cc1c(NC(=O)CCl)cccc1C(=O)NC(N)=O | –
12 | 7630 | CC(Br)C(=O)Nc1ccc(Br)c(C(=O)NC(N)=O)c1 (stereo not given) | –
13 | 480 | Cc1c(NC(=O)C(C)Br)cccc1C(=O)NC(N)=O (stereo not given) | –
14 | 1910 | COC(=O)c1cc(NC(=O)CI)cc(C(=O)NC(N)=O)c1 | –
15 | > 20000 | Cc1ccc(C(=O)NC(N)=O)cc1NC(=O)C(C)Cl (stereo not given) | –
16 | 1470 | C[C@H](Br)C(=O)Nc1cccc(C(=O)NC(N)=O)c1 | –
17 | > 20000 | Cc1c(NC(=O)C(C)Cl)cccc1C(=O)NC(N)=O (stereo not given) | –
18 | > 20000 | NC(=O)NC(=O)c1ccc(O)c(NC(=O)CBr)c1 | –
19 | 1580 | CC(Br)C(=O)Nc1cc(C(=O)NC(N)=O)cc([N+](=O)[O-])c1 (stereo not given) | –
20 | 3940 | CC(Br)C(=O)Nc1cc(C(=O)NC(N)=O)cs1 (stereo not given) | –
21 | > 20000 | CC(Cl)C(=O)Nc1cc(C(=O)NC(N)=O)ccc1Cl (stereo not given) | –
22 | 1470 | C[C@@H](Br)C(=O)Nc1cccc(C(=O)NC(N)=O)c1 | –
23 | > 20000 | COc1ccc(C(=O)NC(N)=O)cc1NC(=O)CCl | –
24 | 16600 | NC(=O)NC(=O)c1ccc(NC(=O)CCl)o1 | –

Row | IC50 [1] [nM] | SMILES | further results
25 | > 20000 | Cc1ccc(NC(=O)C(C)Br)cc1C(=O)NC(N)=O (stereo not given) | –
26 | 2440 | NC(=O)NC(=O)c1cc(NC(=O)CCl)ccc1Cl | –
27 | – | CC(=O)O[C@H]1C(=O)[C@@]2(C)[C@H]([C@H](OC(=O)c3ccccc3)[C@]3(O)C[C@H](OC(=O)[C@H](O)[C@@H](NC(=O)c4ccccc4)c4ccccc4)C(C)=C1C3(C)C)[C@]1(OC(C)=O)CO[C@@H]1C[C@@H]2O | Activity [2]: inactive
28 | 9800 | CC(Br)C(=O)Nc1cc(C(=O)NC(N)=O)ccc1Cl (stereo not given) | –
29 | 4760 | Cc1ccc(NC(=O)CBr)cc1C(=O)NC(N)=O | –
30 | 3360 | Cc1ccc(C(=O)NC(N)=O)cc1NC(=O)CCl | –
31 | – | CC[C@]1(O)C[C@H]2CN(CCc3c([nH]c4ccccc34)[C@@](C(=O)OC)(c3cc4c(cc3OC)N(C=O)[C@H]3[C@@](O)(C(=O)OC)[C@H](OC(C)=O)[C@]5(CC)C=CCN6CC[C@]43[C@@H]65)C2)C1 | Activity [2]: Active
32 | > 20000 | NC(=O)NC(=O)c1ccc(O)c(NC(=O)CCl)c1 | –
33 | 1130 | NC(=O)NC(=O)c1csc(NC(=O)CBr)c1 | –
34 | 1530 | NC(=O)NC(=O)c1cc(NC(=O)CBr)cc([N+](=O)[O-])c1 | –
35 | 3360 | Cc1ccc(C(=O)NC(N)=O)cc1NC(=O)C(C)Br (stereo not given) | –
36 | 15900 | NC(=O)NC(=O)c1ccc(Cl)c(NC(=O)CCl)c1 | –
37 | > 20000 | COc1ccc(C(=O)NC(N)=O)cc1NC(=O)C(C)Br (stereo not given) | –
38 | 20000 | Cc1ccc(NC(=O)CI)cc1C(=O)NC(N)=O | –
39 | < 10 | NC(=O)NC(=O)c1cc(NC(=O)CBr)ccc1F | inhibition in vivo at 5 mg/kg [5]: 37%; Activity [6]: 31.3%; inhibition in vivo at 10 mg/kg [8]: 52%; IC50 [15]: 80 nM; Activity [16]: 18.6 g; IC50 [18]: 15 nM
40 | 9440 | CC(Br)C(=O)Nc1ccc(C(=O)NC(N)=O)o1 (stereo not given) | –
41 | 3130 | CC(Br)C(=O)Nc1cc(C(=O)NC(N)=O)ccc1F (stereo not given) | –
42 | 520 | CC(Br)C(=O)Nc1ccc(F)c(C(=O)NC(N)=O)c1 (stereo not given) | –
43 | 7680 | NC(=O)NC(=O)c1cc(NC(=O)CCl)ccc1F | –
44 | 540 | NC(=O)NC(=O)c1cc(NC(=O)CBr)ccc1Cl | –
45 | 1880 | COc1ccc(C(=O)NC(N)=O)cc1NC(=O)CBr | –
46 | > 20000 | NC(=O)NC(=O)c1ccc(F)c(NC(=O)CCl)c1 | –
47 | 4280 | Cc1ccc(C(=O)NC(N)=O)cc1NC(=O)CBr | –

Row | SMILES | IC50 [1] [nM] | further results
48 | NC(=O)NC(=O)c1cc(NC(=O)CI)ccc1F | < 10 | IC50 [3]: 160 nM; Activity [4]: Active; inhibition in vivo at 5 mg/kg [5]: 62%; Activity [6]: 37.6%; Activity [7]: Active; inhibition in vivo at 10 mg/kg [8]: 86%; IC50 [9]: 220 nM; IC50 [10]: 190 nM; LD50 [11]: 38.8 mg/kg; IC50 [12]: 54 nM; Activity [13]: Active; IC50 [14]: 20 nM; IC50 [15]: < 10 nM; Activity [16]: 21.6 g; IC50 [17]: 190 nM; IC50 [18]: < 10 nM; Activity [19]: Active; IC50 [20]: 710 nM
49 | NC(=O)NC(=O)c1cccc(NC(=O)CI)c1 | < 10 | inhibition in vivo at 10 mg/kg [8]: 57%; LD50 [11]: 31 mg/kg
